Diaph act CS: activates diaphorase or chemically reduces, flagging diaphorase assay artifacts; Diaphorase/resazurin coupled assay, resorufin fluorescence, 16 min; hits give high values; 1 = vehicle wells, 0 = NADH-free wells; activation factor at 20 µM; 190,000 compounds, 0.005% hits; AID 1229;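 active = diaphorase activity raised at least twofold by the compound at 20 µM; inactive = activation factor below 2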
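Material: Clostridium kluyveri diaphorase, purified enzyme; Quantity: enzyme 0.07 U/mL final; Medium: HEPES pH 7.4 buffer with MgCl2 and Tween 20; Dosing: single compound dose of 20 µM, 1% DMSO final; Schedule: 16 min reaction at room temperature; Measured by: red resorufin fluorescence at 544/590 nm excitation/emission.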
G6PDH counter: L. mesenteroides G6PDH inhibition counter-screen. inhibition, % at 5 µM. 200,000 compounds, 0.12% hits. Purified L. mesenteroides G6PDH, diaphorase/resazurin coupled fluorescence, 45 min. AID 1020; in the data active = inhibition above about 50%
PMI activator: activators of human phosphomannose isomerase. P34949. purified human PMI, coupled resazurin fluorescence, 20 min; hits give high values; 1 = vehicle control, 0 substrate-free wells. activation factor at 20 µM. 190,000 compounds, 0.005% hits. AID 1214;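 active = activation factor of 2 or more at 20 µM, relative to plate controls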
Target sequence (P34949 whole entry, looked up): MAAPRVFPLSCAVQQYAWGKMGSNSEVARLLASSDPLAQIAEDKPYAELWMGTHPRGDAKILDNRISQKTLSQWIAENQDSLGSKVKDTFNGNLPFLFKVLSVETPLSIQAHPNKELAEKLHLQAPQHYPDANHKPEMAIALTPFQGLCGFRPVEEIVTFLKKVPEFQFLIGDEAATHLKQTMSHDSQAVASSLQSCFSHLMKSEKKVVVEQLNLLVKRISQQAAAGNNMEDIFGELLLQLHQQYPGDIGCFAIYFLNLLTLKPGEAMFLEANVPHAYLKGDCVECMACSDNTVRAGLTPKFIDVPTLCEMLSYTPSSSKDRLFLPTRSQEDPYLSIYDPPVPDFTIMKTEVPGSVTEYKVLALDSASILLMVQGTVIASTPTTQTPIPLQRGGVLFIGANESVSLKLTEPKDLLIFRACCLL
PMI act hi M6P: increases human PMI activity with near-saturating mannose 6-phosphate. P34949. coupled PMI enzyme assay, resazurin fluorescence, 20 min; hits give high values; 1 = untreated enzyme, 0 = substrate-free blank. activation factor at 20 µM. 190,000 compounds, 0.34% hits. AID 1216;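 active = activation factor of 2 or more at 20 µM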
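Test system: Human PMI in coupled enzyme assay | Input: 15 ng/mL PMI | Medium: HEPES-buffered pH 7.4 with magnesium and detergent | Compound: One concentration, 20 µM, in 1% DMSO | Incubation: Enzyme reaction with compound 20 min at room temperature | Detection: Diaphorase-driven resazurin-to-resorufin fluorescence, excitation 544, emission 590 nm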
Diaphorase inh: diaphorase inhibition or chemical oxidation counter-screen; diaphorase resazurin-to-resorufin fluorescence, NADH, 16 min; bacterial (C. kluyveri) enzyme, not human; inhibition, % at 20 µM; 190,000 compounds, 0.69% hits;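 active = primary screen inhibition at 20 µM above a set limit, cut at about 50% in these data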;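 note: plate controls were DMSO with full reaction for no effect and wells lacking NADH for full effect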
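Test system: bacterial diaphorase enzyme (C. kluyveri); Quantity: 0.14 U/mL diaphorase, enzyme working solution; Times: reaction incubation of 16 min at room temperature; Measured by: fluorescence of resorufin formed from resazurin, Ex 544/Em 590 nm; Benchmarks: positive control minus NADH, DMSO neutral control.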
Numbers without * were called inactive. Shown are actives, neighbours in structure and some others; about 1.1% of the full set was active somewhere.

SMILES	Diaph act CS	G6PDH counter	PMI activator	PMI act hi M6P	Diaphorase inh
COc1ccc(OC)c(NC(=O)COC(=O)CSc2ccc(Cl)cc2)c1	0.8	9	0.9	1	18
O=C(NNc1ccc(C2CCCCC2)cc1)C(O)(c1ccccc1)c1cccs1 (stereo unspecified)	0.9	3	1.2	2.1*	14
NS(=O)(=O)c1ccc(NC(=O)COC(=O)c2cnccn2)cc1	1.1	-2	1.1	1.1	-7
CSc1sc2ccccc2[n+]1CCCS(=O)(=O)[O-]	0.9	6	1.4	2*	8
O=C(O)CCCNC(=O)OCc1ccccc1	0.9	2	1	1.1	10
COc1ccccc1/C=N/Nc1cc(N(C)C)nc(N(C)C)n1	0.5	37	0.4	0.4	53*
CCc1ccc2c(c1)c(N=NC1=NC(=O)CS1)c(O)n2C	0.2	-4	1	1.1	84*
CSC1=NSC2=NC(=O)/C(=C\c3coc4ccccc4c3=O)C(=N)N12	0.7	9	1.3	1.7	28
CCO[C@H]1OC(C(N)=O)=C[C@@H](c2ccc(Br)cc2)[C@@H]1CCCO	0.8	11	0.9	0.9	18
CC1=C(C(=O)Nc2ccccc2C(F)(F)F)C(c2sccc2C)NC(=S)N1 (stereo unspecified)	1	0	0.9	0.9	-2
CC(=O)c1ccc(NC(=O)CSc2nnc(-c3ccco3)c(-c3ccco3)n2)cc1	0.2	38	0.8	0.5	81*
CCSC1=N/C(=C\c2ccc(C(=O)O)cc2)C(=O)S1	0.8	1	1	1	18
COc1ccc2nc3cccc(OC)c3nc2c1	0.8	51*	1.2	0.9	23
COc1ccc(/C=N/n2c(-c3cccs3)n[nH]c2=S)cc1	0.4	0	0.9	1	64*
CCN=c1scc(C)n1/N=C/c1ccc(O)c(O)c1O	0.2	36	0.2	0.2	79*
Cc1cc(C)nc(N2CCCC(C(=O)NCc3ccccc3F)C2)n1 (stereo unspecified)	1	8	1	1	5
CC1CCCC(C)N1CC(C)(C)NS(=O)(=O)c1ccc(Cl)cc1 (stereo unspecified)	0.9	6	1	1	10
Cc1ccccc1NC1=C/C(=N\S(=O)(=O)c2cccs2)c2ccccc2C1=O	0.8	55*	0.7	0.8	24
COc1ccc2[nH]c(CN3CCC(CO)(CCOc4ccccc4)CC3)c(C)c2c1	0.9	12	1	1	12
O=C(O)c1ccccc1-c1ccccc1C(=O)NNc1ccccc1	0.9	-1	1.7	2.9*	5
Cc1nc2c(C(=O)NCCC(C)C)c[nH]n2c(=O)c1Cl	0.7	0	1	1	28
CC(C)(C)NC(=O)Cn1c(=O)n(CC(=O)NC(C)(C)C)c2ccccc21	1.1	9	0.9	0.9	-10
[O-]C1=N/[N+](=C/c2ccc(Cl)cc2)CC1	1.1	5	1.5	2*	-12
CCCCNC(=O)c1ccc2nc(-c3ccco3)c(-c3ccco3)nc2c1	0.5	-28	1	1.1	53*
Cc1cc(NC(=O)NC(C(F)(F)F)C(F)(F)F)no1	0.8	19	0.8	0.8	18
SMILES	Diaph act CS	G6PDH counter	PMI activator	PMI act hi M6P	Diaphorase inh
CC(N=Cc1cccc(O)c1O)c1ccccc1 (stereo unspecified)	0.5	52*	0.5	0.6	51*
CC(=O)c1ccc(N2CCN(C(=O)c3cc(-c4cccnc4)nc4ccc(Br)cc34)CC2)cc1	0.5	8	0.7	0.8	52*
CCOc1cc(Br)ccc1S(=O)(=O)NCc1ccccc1	0.8	8	0.8	0.8	18
CCN(C(=O)CN(C)Cc1cccc(Cl)c1Cl)c1c(N)n(Cc2ccccc2)c(=O)[nH]c1=O	0.9	-1	0.9	1	14
CCOc1cc(/C=N/Nc2cccc(C(=O)O)c2)ccc1OC(=O)c1ccccc1	0.7	8	1.6	2.3*	26
Cc1ccc(N2NC(C)(c3cccs3)NC2=S)cc1 (stereo unspecified)	0.8	2	1.6	2.7*	21
Cc1ccc(C)c(N2CCN(C(c3ccncc3)c3nnnn3Cc3ccccc3)CC2)c1 (stereo unspecified)	0.7	2	1	2.2*	32
NC(=S)Nc1cccc2cccnc12	1	4	0.9	0.9	-3
CCC(=O)c1ccc(OCCn2cnc3ccccc32)cc1	0.8	8	1	0.9	20
CC(C)Cc1nc(S(=O)(=O)c2ccc(Cl)cc2)c(N2CCOCC2)o1	0.9	-5	1.1	1.2	10
Cc1cc2cc(C(c3nnnn3Cc3ccco3)N3CCc4ccccc43)c(=O)[nH]c2cc1C (stereo unspecified)	0.2	23	0.6	0.9	83*
CC(=O)N(Cc1ccc(F)cc1)C1=C(NCCc2ccccc2)C(=O)c2ccccc2C1=O	0.5	50*	0.9	1.1	49
CN(C)C(=O)c1cn(-c2ccccc2)nc1-c1cc2ccccc2o1	0.8	21	1.6	2.5*	21
CCCCCCCCC(=O)N/N=C(\C)c1cccnc1	1	7	1.5	2.3*	-4
CC(C)c1nc2sc3c(SCC(=O)NCc4ccco4)ncnc3c2c2c1CCC2	0.4	16	1.1	1	56*
C[C@H]1C=C(C(=O)N2CCOCC2)O[C@@H](OCc2ccc(CO)cc2)C1	0.9	8	0.9	1	6
CC(=O)c1ccc(NC(=O)CC23CC4CC(C2)CC(n2nnc(C)n2)(C4)C3)cc1	0.8	8	0.9	0.9	18
COc1ccc(Cl)cc1NC(=O)Cn1c(NCCO)nc2ccccc21	1	1	1.1	1	2
CCSc1nnc(NC(=O)c2ccccc2C)s1	1	-3	1	1	3
O=C(Nc1ccccc1)c1ccc2nc(-c3ccco3)c(-c3ccco3)nc2c1	0.2	-9	1	1.3	79*
CCOC(=O)c1ccccc1NC(=O)c1ccc2nccnc2c1	0.5	2	1	0.8	55*
COc1ccc(C2C(C#N)=C(C)NC(C)=C2C(=O)OC(C)C)c(OC)c1 (stereo unspecified)	0.8	-3	1	1	16
O=C(O)c1cc(-c2ccc(/C=C3/SC(=S)N(Cc4ccccc4)C3=O)o2)ccc1Cl	0.5	17	1.3	1.3	52*
Cc1ccc(NC(=O)CN(C)C(=O)CCOc2cccc(C)c2)cc1	0.8	0	0.9	0.9	16

Screens deposited in PubChem by Sanford-Burnham Center for Chemical Genomics.
